CSN deneddyl inh – blocks human CSN-mediated cullin deneddylation | 360,000 compounds, 0.38% hits | inhibition, % at 12.5 µM | Purified CSN, SCF-Nedd8-OG deneddylation, fluorescence polarization | Q92905;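 active means pattern-corrected inhibition above about 35%, with an unprinted fluorescence ratio check between 0.5 and 1.5, limit read from the data, passing the limit was not always enough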;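 further: 0% = enzyme with substrate and 100% = substrate without enzyme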
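Assay system: Purified human Csn5 enzyme expressed in HEK293T cells | Amount: Enzyme 0.24 nM | Measured by: Fluorescence polarization readout | Medium: Tris/NaCl/DTT buffer, pH 7.5 | Compound dosing: One concentration, 12.5 µM, 0.25% DMSO | Times: 90 min incubation of compound, enzyme and substrate at room temperature | Control set: no-enzyme wells high, enzyme-with-substrate wells low | Read-out: % inhibition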
HNF4A DNA FP – change in binding of human HNF4 alpha to DNA. HNF4a-FITC DNA binding, fluorescence polarization, 1 h. P41235. activity change, % at 10 µM. 360,000 compounds, 0.3% hits; in the data active means activity change above about 30%, passing the limit was not always enough
PREPL inhibitor – human PREPL enzyme inhibition. Q4J6C6. recombinant PREPL, fluorescence polarization activity-based probe. inhibition, % at 5.96 µM. 320,000 compounds, 0.68% hits; in the data active means inhibition above about 43%;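 further: 0% = enzyme with DMSO and 100% = wells lacking enzyme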
Rpn11 inh – Rpn11 (human) deubiquitinase inhibition. human 26S proteasome, Ub4-pepOG fluorescence polarization; 20S core pre-blocked with epoxomicin. inhibition, % at 20 µM. 360,000 compounds, 0.59% hits;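 active means inhibition at 20 µM, scaled to each plate's controls, above about 33%, limit read from the data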
Neddylation inh – inhibitors of human cullin neddylation. inhibition, % at 25 µM. 360,000 compounds, 0.58% hits. P61081+Q13564. TR-FRET cullin neddylation, biochemical; in the data active means inhibition above about 36%
Target sequence (P61081 whole entry, looked up): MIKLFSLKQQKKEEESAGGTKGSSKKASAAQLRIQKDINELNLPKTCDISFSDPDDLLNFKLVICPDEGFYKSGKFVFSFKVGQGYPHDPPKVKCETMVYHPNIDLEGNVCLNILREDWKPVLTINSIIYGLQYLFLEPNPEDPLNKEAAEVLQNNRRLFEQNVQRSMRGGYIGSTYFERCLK
Target sequence (Q13564 whole entry, looked up): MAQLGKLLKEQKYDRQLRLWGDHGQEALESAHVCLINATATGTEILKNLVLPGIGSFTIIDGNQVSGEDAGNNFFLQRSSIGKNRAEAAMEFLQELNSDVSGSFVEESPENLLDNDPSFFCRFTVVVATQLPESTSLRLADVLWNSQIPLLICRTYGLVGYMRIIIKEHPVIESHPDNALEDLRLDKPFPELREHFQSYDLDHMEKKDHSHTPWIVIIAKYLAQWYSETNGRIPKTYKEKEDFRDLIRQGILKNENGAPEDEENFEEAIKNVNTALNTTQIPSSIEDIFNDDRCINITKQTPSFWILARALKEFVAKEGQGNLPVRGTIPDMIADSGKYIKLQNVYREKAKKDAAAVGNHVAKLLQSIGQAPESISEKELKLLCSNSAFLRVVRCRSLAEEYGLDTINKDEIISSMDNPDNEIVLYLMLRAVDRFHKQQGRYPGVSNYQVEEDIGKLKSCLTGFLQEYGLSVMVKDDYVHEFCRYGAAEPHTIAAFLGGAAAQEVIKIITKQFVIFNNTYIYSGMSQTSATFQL
TbMetRS inhib – Trypanosoma brucei MetRS inhibition | purified T. brucei MetRS, ATP depletion, Kinase-Glo luminescence | inhibition, % at 11.9 µM | 360,000 compounds, 0.4% hits | AID 624268;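 active means inhibition above a per-plate cutoff of the control wells' mean inhibition plus 3 SD, cut at about 5.5% in these data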;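 further: 0% = DMSO wells median and 100% = median of wells with control inhibitor compound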
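Material: T. brucei methionyl-tRNA synthetase, purified; reagent: substrates ATP, L-methionine and bulk Escherichia coli tRNA; dosing: 11.9 µM single point; timing: 15 min plus 2 h at 25 °C; detection: luminescence of leftover ATP; evaluation: % inhibition; control set: DMSO-only wells as low control; replicates: singlicate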
Starred values were filed as active, the others as inactive; · = no result shown. Rows were chosen to be rich in hits. Some 2.4% of all compounds tested hit in one or more screens of this group.

SMILES	CSN deneddyl inh	HNF4A DNA FP	PREPL inhibitor	Rpn11 inh	Neddylation inh	TbMetRS inhib
Cc1cc(SCc2ccc(Cl)c(Cl)c2)nc(=O)[nH]1	-1	2	4	5	10	0
CC(=O)c1cc(Cc2csc(C(C)=O)c2)cs1	-9	4	53*	1	-4	-1
COc1ccc(-c2cc(NC(C)=O)c3ncc(-c4ccc(F)cc4)n3c2)cc1OC	5	8	·	17	16	0
N#Cc1c(NC(=O)c2ccco2)sc2c1CCC2	39*	-16	6	14	13	0
N#CCOC(=O)[C@H](Cc1c[nH]c2ccccc12)NS(=O)(=O)c1ccc(Cl)cc1	7	-4	7	-9	0	1
CCNC(=O)C1(C)CCN(C(=O)c2ccccc2OC)C1 (centres undefined)	-3	2	·	0	-8	0
O=C(CN1C(=O)NC2(CCCC2)C1=O)Nc1cc(Cl)ccc1N1CCOCC1	-7	2	-3	-3	-7	0
CCCCn1cc(SCC(=O)O)c2ccccc21	59*	-5	1	0	31	0
COc1ccc2[nH]c(=O)c(CN(C3CCCCC3)C(c3nnnn3Cc3ccco3)C(C)C)cc2c1 (centres undefined)	19	54*	24	·	9	0
CCOc1ccc(NC(=O)/C(C#N)=C\c2ccc(N3CCCC3)c(C)c2)cc1	47*	98	·	·	3	0
CC(=O)c1cccc(Nc2nc(-c3ccccc3)nc3ccccc23)c1	3	-1	-6	4	-88	0
COC(=O)c1sccc1-n1cccc1C(=O)C(=O)N1CCOCC1	-8	40*	29	-10	3	0
CC/C(O)=C1\C(=O)CCCC1=NCCc1nc2ccccc2[nH]1	-10	0	-11	-5	39	1
COc1ccc(C2=NN3C(C2)c2ccccc2OC3c2cccs2)cc1 (centres undefined)	9	6	10	40*	21	-1
CCCN(C(=O)CSc1ccccc1C(=O)O)C1CCS(=O)(=O)C1 (centres undefined)	-4	-2	6	-1	-2	0
COCCCn1c(=O)/c(=C\c2ccccc2OC(F)F)s/c1=C(/C#N)C(=O)NC(C)C	36*	22	13	·	6	0
CC(C)CC1=C/C(=C/c2ccc(-c3ccccc3)o2)C(=O)O1	38*	-17	14	53*	36	0
O=C(O)c1ccccc1NS(=O)(=O)c1ccc2c(c1)OCCO2	0	0	-5	2	43*	1
COc1ccc(/C=C/C(=O)Oc2ccc(C)c(C)c2)cc1OC	1	1	7	-1	9	-1
COc1ccc(CC(=O)NC(C)(C)CC(C)=O)cc1OC	4	-5	4	-4	-1	-1
O=S(=O)(c1c(F)cccc1F)N(CCc1ccc(F)cc1)C[C@@H](O)COCc1ccccc1	-1	-2	·	-4	-4	0
CC(=O)Nc1cc(-c2cccc(C(=O)NCCO)c2)cn2c(-c3ccc(F)c(Cl)c3)cnc12	3	1	·	2	11	0
O=c1oc2ccc(Cl)cc2nc1/C=C(\O)c1cccs1	8	54*	14	-22	-22	-1
CCOc1ccc2nc(SCC(=O)N3c4ccccc4Sc4ccccc43)sc2c1	-10	5	7	-1	3	-1
CCn1c(N2CCC(Cc3ccccc3)CC2)nc2c1c(=O)[nH]c(=O)n2C	0	1	57*	1	10	-1
SMILES	CSN deneddyl inh	HNF4A DNA FP	PREPL inhibitor	Rpn11 inh	Neddylation inh	TbMetRS inhib
Cc1ccc2oc(-c3ccc(C)c(NC(=S)NC(=O)c4cccs4)c3)nc2c1	-4	5	-7	26	18	0
Cc1ccccc1-c1n[nH]c(=S)n1/N=C/C=C/c1ccco1	34	10	6	-3	60*	0
CCN(CC)c1ccc(/C=C(\C#N)c2ccccn2)cc1	35	89*	15	·	-38	0
Cn1c(SCC(=O)c2ccc3c(c2)Cc2ccccc2-3)nnc1-c1ccccc1	74*	3	-5	-2	-279	-1
N#Cc1c(N2CCCC2)nc(N)c2c(N)nc(N3CCCC3)cc12	55*	36	41	-2	37	-1
CC(C)C(C(=O)O)N1C(=O)/C(=C/C=C/c2ccco2)SC1=S (centres undefined)	61	-24	35	·	10	0
CC1(C)Cc2c(c(=S)nc(-c3ccccc3)n2CCO)CO1	4	4	11	3	-44	0
COc1cc(C2C(C(C)=O)=C(O)C(=O)N2c2ccc(Br)cn2)ccc1O (centres undefined)	-1	1	0	-8	-23	0
O=C(CSc1nc(O)c(C2CCCCC2)c(=O)[nH]1)Nc1ccc(F)cc1	-1	-3	-4	4	9	1
COc1ccc(CNC(=O)C(=O)NC2CC(C)(C)NC(C)(C)C2)cc1	4	138*	18	-10	4	0
Cc1nc2nc(SCC(=O)C(C)(C)C)[nH]c2cc1Br	-3	-1	0	-5	-5	0
O=C(NC(=O)N1CCCCCC1)c1ccc(Cl)cc1	4	1	0	-7	-3	0
Cc1cc(NC(=O)/C(C#N)=C/c2ccc(-c3ccc(SC(F)F)cc3)o2)n(-c2ccccc2)n1	64*	151	-1	·	30	0
CCCC[n+]1ccn(-c2nc3ccccc3nc2[N-]S(=O)(=O)c2ccc(Br)cc2)c1	41*	-4	5	24	-125	-1
Cc1ccc(NCCN(C)C)c2c(=O)c3cc(O)ccc3sc12	13	52*	·	37	-76	0
Cc1cccc(NC(=O)c2ccc(Cn3cc(C(F)(F)F)ccc3=O)cc2)c1	-1	6	-11	4	6	0
Cn1cccc1/C=C1\SC(=O)N(c2ccccc2)C1=O	43*	3	4	3	-14	0
COc1ccccc1N1CCN(c2nc(N)c(C#N)c(CC#N)c2C#N)CC1	24	4	34	22	-2	-1

Screening results (PubChem BioAssay)
